These results are taken from PubChem BioAssay AID624083 (The Scripps Research Institute Molecular Screening Center, 2012).

This experiment has as its target VIM-2 metallo-beta-lactamase (Pseudomonas aeruginosa). Kind of experiment: VIM-2 metallo-beta-lactamase inhibitors, Ki determination, late-stage follow-up, biochemical, absorbance, probe candidates and analogs (AID 624083). The conditions noted are these: recombinant VIM-2, nitrocefin hydrolysis absorbance 495 nm. An outline of the steps: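 Material: VIM-2 enzyme / Buffer or medium: pH 7.1 HEPES, zinc, Brij / Also added: nitrocefin substrate at varied concentrations / Compound dosing: inhibitor concentration series crossed with varied substrate / Timing: enzyme reaction at room temperature / Technique: absorbance at 495 nm tracking nitrocefin turnover over time / Read-out: Ki from mixed-inhibition regression / Repeats: two replicates per measurement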

Take `CN1CCN(NC(=O)CN2C(=O)/C(=C/c3c(Cl)cccc3Cl)SC2=S)CC1`: the Ki was 1780 nM.

For the compound `CN1CCN(NC(=O)CN2C(=O)/C(=C/c3c(Cl)ccc(Cl)c3Cl)SC2=S)CC1`, the Ki is 183 nM.
